Experimental data: ChEMBL document CHEMBL4400518, “Synthesis, antimicrobial and cytotoxic activities, and molecular docking studies of N-arylsulfonylindoles containing an aminoguanidine, a semicarbazide, and a thiosemicarbazide moiety” (Eur J Med Chem, 2019)
pIC50: −log10 of the molar value. Values after ≈ are worked out from the molar mass of the structure shown.

Legend:
Staphylococcus aureus [1] = experiment: Antibacterial activity against Staphylococcus aureus CMCC(B) 26003 measured after 24 hrs by ELISA; format: functional; conditions: CMCC(B) 26003, 24 h
Outline: (§1)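 Broth microdilution MIC. Mid-log bacteria in MHB or TSB diluted 1000-fold, inoculated at 10^5 CFU/mL. Compounds added from DMSO stocks; final DMSO at most 0.05%. Incubation 24 h at 37 °C. Growth read as absorbance at 630 nm. MIC taken as the lowest concentration giving complete growth inhibition. Three independent experiments.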

Staphylococcus aureus [2] = experiment: Antibacterial activity against Staphylococcus aureus CMCC 25923 measured after 24 hrs by ELISA; format: functional; conditions: CMCC 25923, 24 h; outline: as §1
Streptococcus pyogenes = experiment: Antibacterial activity against Streptococcus pyogenes CMCC 32067 measured after 24 hrs by ELISA; format: functional; conditions: CMCC 32067, 24 h; outline: as §1
Streptococcus pneumoniae = experiment: Antibacterial activity against Streptococcus pneumoniae CMCC 31968 measured after 24 hrs by ELISA; format: functional; conditions: CMCC 31968, 24 h
Enterococcus faecalis = experiment: Antibacterial activity against Enterococcus faecalis CMCC 29212 measured after 24 hrs by ELISA; format: functional; conditions: CMCC 29212, 24 h; outline: as §1
Bacillus subtilis = experiment: Antibacterial activity against Bacillus subtilis CMCC 63501 measured after 24 hrs by ELISA; format: functional; conditions: CMCC 63501, 24 h; outline: as §1
Escherichia coli [3] = experiment: Antibacterial activity against Escherichia coli CMCC 25922 measured after 24 hrs by ELISA; format: functional; conditions: CMCC 25922, 24 h; outline: as §1
Escherichia coli [4] = experiment: Antibacterial activity against Escherichia coli CMCC 44568 measured after 24 hrs by ELISA; format: functional; conditions: CMCC 44568, 24 h; outline: as §1
Pseudomonas aeruginosa [5] = experiment: Antibacterial activity against Pseudomonas aeruginosa CMCC 27853 measured after 24 hrs by ELISA; format: functional; conditions: CMCC 27853, 24 h; outline: as §1
Pseudomonas aeruginosa [6] = experiment: Antibacterial activity against Pseudomonas aeruginosa CMCC 10104 measured after 24 hrs by ELISA; format: functional; conditions: CMCC 10104, 24 h; outline: as §1
Staphylococcus aureus [7] = experiment: Antibacterial activity against methicillin-resistant Staphylococcus aureus ATCC 43300 measured after 24 hrs by ELISA; format: functional; conditions: ATCC 43300, 24 h
Outline: (§2)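 Broth serial dilution MIC. Mid-log bacteria in Mueller-Hinton or Tryptone Soya broth, diluted 1000-fold and inoculated at 10^5 CFU/mL. Compounds from DMSO stock, final DMSO ≤0.05%. Incubated 24 h at 37 °C; growth read as absorbance at 630 nm. MIC is the lowest concentration giving complete growth inhibition. Three independent experiments.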

Staphylococcus aureus [8] = experiment: Antibacterial activity against methicillin-resistant Staphylococcus aureus ATCC 33591 measured after 24 hrs by ELISA; format: functional; conditions: ATCC 33591, 24 h; outline: as §2
Escherichia coli [9] = experiment: Antibacterial activity against multidrug-resistant Escherichia coli ATCC BAA-196 measured after 24 hrs by ELISA; format: functional; conditions: ATCC BAA-196, 24 h; outline: as §2
Pseudomonas aeruginosa [10] = experiment: Antibacterial activity against multidrug-resistant Pseudomonas aeruginosa ATCC BAA-2111 measured after 24 hrs by ELISA; format: functional; conditions: ATCC BAA-2111, 24 h; outline: as §2
Staphylococcus aureus [11] = experiment: Antibacterial activity against Staphylococcus aureus CMCC 25923 assessed as ratio of MIC after and before 16 passages at sub-MIC; format: functional
Outline: (§3)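 Resistance by serial passage. After an initial broth-dilution MIC, bacteria grown at MIC/2 were transferred to a fresh MIC assay every 22 h incubation, repeatedly. Norfloxacin was the comparator antibiotic. MIC was tracked against passage day.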

Escherichia coli [12] = experiment: Antibacterial activity against Escherichia coli CMCC 44568 assessed as ratio of MIC after and before 16 passages at sub-MIC; format: functional; outline: as §3
[13] = Cytotoxicity against human A590 cells measured after 48 hrs by CCK8 assay; format: functional, cell-based
Outline: (§4)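 Cells kept in DMEM with 10% FBS and penicillin-streptomycin at 37 °C, 5% CO2. About 1×10^4 cells per well attached for 24 h, then exposed for 48 h to 0.3, 1, 3, 10, 30 and 100 µmol/L of compound, in triplicate wells. CCK-8 added for 3 h, OD read at 450 nm. IC50 is the concentration inhibiting growth by 50%.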

SGC-7901 = experiment: Cytotoxicity against human SGC7901 cells measured after 48 hrs by CCK8 assay; format: functional, cell-based; conditions: SGC-7901, 48 h; outline: as §4
HEK-293T = experiment: Cytotoxicity against HEK293T cells measured after 48 hrs by CCK8 assay; format: cell-based; conditions: Homo sapiens; outline: as §4
[14] = Selectivity index, ratio of IC50 for HEK293T cells to MIC for Staphylococcus aureus CMCC(B) 26003; format: toxicity; conditions: human, read-out: Selectivity Index
[15] = Selectivity index, ratio of IC50 for HEK293T cells to MIC for Staphylococcus aureus CMCC 25923; format: toxicity; conditions: human, read-out: Selectivity Index
[16] = Selectivity index, ratio of IC50 for HEK293T cells to MIC for Streptococcus pyogenes CMCC 32067; format: toxicity; conditions: human, read-out: Selectivity Index
[17] = Selectivity index, ratio of IC50 for HEK293T cells to MIC for Streptococcus pneumoniae CMCC 31968; format: toxicity; conditions: human, read-out: Selectivity Index
[18] = Selectivity index, ratio of IC50 for HEK293T cells to MIC for Enterococcus faecalis CMCC 29212; format: toxicity; conditions: human, read-out: Selectivity Index
[19] = Selectivity index, ratio of IC50 for HEK293T cells to MIC for Bacillus subtilis CMCC 63501; format: toxicity; conditions: human, read-out: Selectivity Index
[20] = Selectivity index, ratio of IC50 for HEK293T cells to MIC for Escherichia coli CMCC 25922; format: toxicity; conditions: human, read-out: Selectivity Index
[21] = Selectivity index, ratio of IC50 for HEK293T cells to MIC for Escherichia coli CMCC 44568; format: toxicity; conditions: human, read-out: Selectivity Index
[22] = Selectivity index, ratio of IC50 for HEK293T cells to MIC for Pseudomonas aeruginosa CMCC 27853; format: toxicity; conditions: human, read-out: Selectivity Index
[23] = Selectivity index, ratio of IC50 for HEK293T cells to MIC for Pseudomonas aeruginosa CMCC 10104; format: toxicity; conditions: human, read-out: Selectivity Index
[24] = Selectivity index, ratio of IC50 for HEK293T cells to MIC for methicillin-resistant Staphylococcus aureus ATCC 43300; format: toxicity; conditions: human, read-out: Selectivity Index
[25] = Selectivity index, ratio of IC50 for HEK293T cells to MIC for methicillin-resistant Staphylococcus aureus ATCC 33591; format: toxicity; conditions: human, read-out: Selectivity Index
[26] = Selectivity index, ratio of IC50 for HEK293T cells to MIC for multidrug-resistant Escherichia coli ATCC BAA-196; format: toxicity; conditions: human, read-out: Selectivity Index
[27] = Selectivity index, ratio of IC50 for HEK293T cells to MIC for multidrug-resistant Pseudomonas aeruginosa ATCC BAA-2111; format: toxicity; conditions: human, read-out: Selectivity Index

C/C(=N/NC(=N)N)c1cn(S(=O)(=O)c2ccc(C)cc2)c2ccc(Br)cc12
MIC (Staphylococcus aureus [1]): 4.47 µM (≈ 2 µg/mL) | MIC (Staphylococcus aureus [2]): 2.24 µM (≈ 1 µg/mL) | MIC (Streptococcus pyogenes): 286 µM (≈ 128 µg/mL) | MIC (Streptococcus pneumoniae): 2.24 µM (≈ 1 µg/mL) | MIC (Enterococcus faecalis): 8.94 µM (≈ 4.01 µg/mL) | MIC (Bacillus subtilis): 4.47 µM (≈ 2 µg/mL) | MIC (Escherichia coli [3]): 286 µM (≈ 128 µg/mL) | MIC (Escherichia coli [4]): 1.12 µM (≈ 0.502 µg/mL) | MIC (Pseudomonas aeruginosa [5]): > 286 µM | MIC (Pseudomonas aeruginosa [6]): > 286 µM | MIC (Staphylococcus aureus [7]): 1.12 µM (≈ 0.502 µg/mL) | MIC (Staphylococcus aureus [8]): 2.24 µM (≈ 1 µg/mL) | MIC (Escherichia coli [9]): 0.56 µM (≈ 0.251 µg/mL) | MIC (Pseudomonas aeruginosa [10]): > 71.6 µM | Ratio (Staphylococcus aureus [11]): 0 | Ratio (Escherichia coli [12]): 0 | pIC50 [13]: 5.35 | pIC50 (SGC-7901): 5.82 | pIC50 (HEK-293T): 4.25 | selectivity ratio [14]: 12.6 | selectivity ratio [15]: 25.2 | selectivity ratio [16]: 0.2 | selectivity ratio [17]: 25.2 | selectivity ratio [18]: 6.31 | selectivity ratio [19]: 12.6 | selectivity ratio [20]: 0.2 | selectivity ratio [21]: 50.4 | selectivity ratio [22]: < 0.2 | selectivity ratio [23]: < 0.2 | selectivity ratio [24]: 50.4 | selectivity ratio [25]: 25.2 | selectivity ratio [26]: 101 | selectivity ratio [27]: < 0.79

CCn1cc(C(=O)O)c(=O)c2cc(F)c(N3CCNCC3)cc21 [NORFLOXACIN]
MIC (Staphylococcus aureus [1]): 0.39 µM (≈ 0.125 µg/mL) | MIC (Staphylococcus aureus [2]): 0.39 µM (≈ 0.125 µg/mL) | MIC (Streptococcus pyogenes): > 401 µM | MIC (Streptococcus pneumoniae): > 401 µM | MIC (Enterococcus faecalis): 3.13 µM (≈ 1 µg/mL) | MIC (Bacillus subtilis): 6.27 µM (≈ 2 µg/mL) | MIC (Escherichia coli [3]): 0.39 µM (≈ 0.125 µg/mL) | MIC (Escherichia coli [4]): 0.39 µM (≈ 0.125 µg/mL) | MIC (Pseudomonas aeruginosa [5]): 6.27 µM (≈ 2 µg/mL) | MIC (Pseudomonas aeruginosa [6]): 12.5 µM (≈ 4 µg/mL) | MIC (Staphylococcus aureus [7]): 1.57 µM (≈ 0.501 µg/mL) | MIC (Staphylococcus aureus [8]): 0.78 µM (≈ 0.249 µg/mL) | MIC (Escherichia coli [9]): 1.57 µM (≈ 0.501 µg/mL) | MIC (Pseudomonas aeruginosa [10]): 3.13 µM (≈ 1 µg/mL) | Ratio (Staphylococcus aureus [11]): 32 | Ratio (Escherichia coli [12]): 16
